Reference: ChEMBL document CHEMBL5303300, “EUbOPEN Chemogenomics Library - Multiplex” (2023)
Values joined by “and” are separate entries in the source; they are usually repeats but may differ in a detail not shown here. Equal values may be shown once.

System: HEK-293T
Test: Multiplex assay against HEK293T
Assay type: toxicity, cell-based
Conditions: human, number of replicates 2
How it was run: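 Cells stained live at seeding with Hoechst33342, BioTracker Green Microtubule Cytoskeleton Dye, MitoTracker Red and Annexin V Alexa Fluor 680 were imaged on a CQ1 microscope at 37°C and 5% CO2 after compound addition. Their classification by CellPathfinder machine-learning gating ran from Hoechst high-intensity objects versus normal cells, to healthy, pyknosed or fragmented nuclei among normal cells, to mitotic or apoptotic among pyknosed cells. Tubulin, mitochondrial-mass and membrane-permeability phenotypes are per cents of healthy-nucleus cells.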

[1] = 12 h, 1 µM, compound concentration 1 uM
[2] = 12 h, 10 µM, compound concentration 10 uM
[3] = 24 h, 1 µM, compound concentration 1 uM
[4] = 24 h, 10 µM, compound concentration 10 uM
[5] = 48 h, 1 µM, compound concentration 1 uM
[6] = 48 h, 10 µM, compound concentration 10 uM

COc1nc2ccc([C@@](O)(c3ccc(Cl)cc3)c3cncn3C)cc2c(Cl)c1Cc1ccc(-n2cccn2)cc1 [JNJ-53721590]
Population Apoptotic (%) [1]: 43% and 52%
Population Fragmented Nuclei (%) [1]: 4% and 2%
Population Healthy Nuclei (%) [1]: 81%
Population Hoechst High Intensity Objects (%) [1]: 7%
Population Membrane Permeable-Phenotype (%) [1]: 4% and 5%
Population Mitochondria Different-Phenotype (%) [1]: 26%
Population Mitotic Cells (%) [1]: 56% and 47%
Population Normal (%) [1]: 92%
Population Pyknosed Nuclei (%) [1]: 13% and 15%
Population Tubulin-Different-Phenotype (%) [1]: 74% and 70%
Total Cell Count [1]: 675 and 403
Population Apoptotic (%) [2]: 41% and 64%
Population Fragmented Nuclei (%) [2]: 2%
Population Healthy Nuclei (%) [2]: 88%
Population Hoechst High Intensity Objects (%) [2]: 6%
Population Membrane Permeable-Phenotype (%) [2]: 21% and 12%
Population Mitochondria Different-Phenotype (%) [2]: 24%
Population Mitotic Cells (%) [2]: 58% and 35%
Population Normal (%) [2]: 93%
Population Pyknosed Nuclei (%) [2]: 9% and 8%
Population Tubulin-Different-Phenotype (%) [2]: 94%
Total Cell Count [2]: 831 and 720
Population Apoptotic (%) [3]: 42% and 54%
Population Fragmented Nuclei (%) [3]: 6% and 3%
Population Healthy Nuclei (%) [3]: 84% and 87%
Population Hoechst High Intensity Objects (%) [3]: 8% and 7%
Population Membrane Permeable-Phenotype (%) [3]: 4% and 1%
Population Mitochondria Different-Phenotype (%) [3]: 11% and 15%
Population Mitotic Cells (%) [3]: 57% and 45%
Population Normal (%) [3]: 91% and 92%
Population Pyknosed Nuclei (%) [3]: 8%
Population Tubulin-Different-Phenotype (%) [3]: 57% and 53%
Total Cell Count [3]: 1025 and 592
Population Apoptotic (%) [4]: 37% and 57%
Population Fragmented Nuclei (%) [4]: 2% and 1%
Population Healthy Nuclei (%) [4]: 87% and 84%
Population Hoechst High Intensity Objects (%) [4]: 5% and 8%
Population Membrane Permeable-Phenotype (%) [4]: 16% and 11%
Population Mitochondria Different-Phenotype (%) [4]: 19% and 23%
Population Mitotic Cells (%) [4]: 62% and 42%
Population Normal (%) [4]: 94% and 91%
Population Pyknosed Nuclei (%) [4]: 9% and 13%
Population Tubulin-Different-Phenotype (%) [4]: 95% and 96%
Total Cell Count [4]: 856 and 731
Population Apoptotic (%) [5]: 18% and 38%
Population Fragmented Nuclei (%) [5]: 10% and 8%
Population Healthy Nuclei (%) [5]: 86% and 85%
Population Hoechst High Intensity Objects (%) [5]: 8% and 11%
Population Membrane Permeable-Phenotype (%) [5]: 5% and 2%
Population Mitochondria Different-Phenotype (%) [5]: 2% and 7%
Population Mitotic Cells (%) [5]: 81% and 61%
Population Normal (%) [5]: 91% and 88%
Population Pyknosed Nuclei (%) [5]: 3% and 6%
Population Tubulin-Different-Phenotype (%) [5]: 37% and 39%
Total Cell Count [5]: 2031 and 1111
Population Apoptotic (%) [6]: 40% and 52%
Population Fragmented Nuclei (%) [6]: 5% and 6%
Population Healthy Nuclei (%) [6]: 90% and 87%
Population Hoechst High Intensity Objects (%) [6]: 10% and 12%
Population Membrane Permeable-Phenotype (%) [6]: 28% and 21%
Population Mitochondria Different-Phenotype (%) [6]: 3% and 4%
Population Mitotic Cells (%) [6]: 60% and 47%
Population Normal (%) [6]: 89% and 87%
Population Pyknosed Nuclei (%) [6]: 4% and 5%
Population Tubulin-Different-Phenotype (%) [6]: 93% and 95%
Total Cell Count [6]: 993 and 855

CCN1CCN(Cc2ccc(C(=O)Nc3ccc(C)c(Oc4ccc5c(c4)CC(=O)N5)c3)cc2C(F)(F)F)CC1.Cl.Cl
Population Apoptotic (%) [1]: 43% and 61%
Population Fragmented Nuclei (%) [1]: 3% and 7%
Population Healthy Nuclei (%) [1]: 83% and 79%
Population Hoechst High Intensity Objects (%) [1]: 6% and 8%
Population Membrane Permeable-Phenotype (%) [1]: 2%
Population Mitochondria Different-Phenotype (%) [1]: 24% and 20%
Population Mitotic Cells (%) [1]: 56% and 38%
Population Normal (%) [1]: 93% and 91%
Population Pyknosed Nuclei (%) [1]: 12% and 13%
Population Tubulin-Different-Phenotype (%) [1]: 64% and 61%
Total Cell Count [1]: 609 and 592
Population Apoptotic (%) [2]: 68% and 69%
Population Fragmented Nuclei (%) [2]: 6% and 5%
Population Healthy Nuclei (%) [2]: 80% and 81%
Population Hoechst High Intensity Objects (%) [2]: 12% and 10%
Population Membrane Permeable-Phenotype (%) [2]: 6% and 2%
Population Mitochondria Different-Phenotype (%) [2]: 30% and 42%
Population Mitotic Cells (%) [2]: 31% and 30%
Population Normal (%) [2]: 87% and 89%
Population Pyknosed Nuclei (%) [2]: 13% and 12%
Population Tubulin-Different-Phenotype (%) [2]: 96% and 95%
Total Cell Count [2]: 598 and 606
Population Apoptotic (%) [3]: 40% and 52%
Population Fragmented Nuclei (%) [3]: 4% and 3%
Population Healthy Nuclei (%) [3]: 88% and 89%
Population Hoechst High Intensity Objects (%) [3]: 7% and 8%
Population Membrane Permeable-Phenotype (%) [3]: 2%
Population Mitochondria Different-Phenotype (%) [3]: 9%
Population Mitotic Cells (%) [3]: 59% and 47%
Population Normal (%) [3]: 92% and 91%
Population Pyknosed Nuclei (%) [3]: 7% and 6%
Population Tubulin-Different-Phenotype (%) [3]: 45% and 47%
Total Cell Count [3]: 907 and 801
Population Apoptotic (%) [4]: 58% and 78%
Population Fragmented Nuclei (%) [4]: 7% and 5%
Population Healthy Nuclei (%) [4]: 78% and 81%
Population Hoechst High Intensity Objects (%) [4]: 15%
Population Membrane Permeable-Phenotype (%) [4]: 4% and 2%
Population Mitochondria Different-Phenotype (%) [4]: 40% and 44%
Population Mitotic Cells (%) [4]: 41% and 21%
Population Normal (%) [4]: 84%
Population Pyknosed Nuclei (%) [4]: 14% and 12%
Population Tubulin-Different-Phenotype (%) [4]: 97% and 95%
Total Cell Count [4]: 517 and 556
Population Apoptotic (%) [5]: 12% and 23%
Population Fragmented Nuclei (%) [5]: 10% and 6%
Population Healthy Nuclei (%) [5]: 85% and 87%
Population Hoechst High Intensity Objects (%) [5]: 9% and 8%
Population Membrane Permeable-Phenotype (%) [5]: 5% and 3%
Population Mitochondria Different-Phenotype (%) [5]: 0% and 1%
Population Mitotic Cells (%) [5]: 87% and 76%
Population Normal (%) [5]: 90% and 91%
Population Pyknosed Nuclei (%) [5]: 4% and 5%
Population Tubulin-Different-Phenotype (%) [5]: 22% and 28%
Total Cell Count [5]: 2293 and 1602
Population Apoptotic (%) [6]: 75%
Population Fragmented Nuclei (%) [6]: 10% and 14%
Population Healthy Nuclei (%) [6]: 76% and 73%
Population Hoechst High Intensity Objects (%) [6]: 14% and 17%
Population Membrane Permeable-Phenotype (%) [6]: 13% and 5%
Population Mitochondria Different-Phenotype (%) [6]: 12% and 13%
Population Mitotic Cells (%) [6]: 25%
Population Normal (%) [6]: 85% and 82%
Population Pyknosed Nuclei (%) [6]: 12%
Population Tubulin-Different-Phenotype (%) [6]: 94% and 93%
Total Cell Count [6]: 709 and 749
